Source: ChEMBL document CHEMBL1137984, “Structure-activity relationship of heterobase-modified 2'-C-methyl ribonucleosides as inhibitors of hepatitis C virus RNA replication” (J Med Chem, 2004)

What was measured:
[1] = Cmax value in rats; format: ADME, organism-based; settings: rat, in vivo
How it was run: (§1)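 Male CRL rats; single intravenous dose of 1.0 mg/kg (N = 2) and oral dose at […] (N = 3). Plasma sampled and analysed by a method described earlier; clearance, half-life, Cmax, Tmax and %F derived from plasma levels.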

[2] = Half-life in rats; format: ADME; settings: rat, in vivo; how it was run: as §1
[3] = Cytotoxicity against HB-1 cells in an MTS-based assay; format: functional; settings: HB1
[4] = Tmax value in rats; format: ADME; settings: rat, in vivo; how it was run: as §1
[5] = Oral bioavailability in rat; format: ADME, organism-based; settings: in vivo; how it was run: as §1
Nucleic Acid = test: Inhibition of HCV RNA replication in a subgenomic bicistronic replicon assay in HB-1 cells; format: functional, cell-based, Hepacivirus hominis; settings: Hepatitis C virus, HB1
How it was run: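 Subgenomic bicistronic HCV replicon in HB-1 cells; viral RNA quantified by in situ RNase protection assay after 24 h of nucleoside treatment. EC50 averaged over at least two independent potency determinations. Nucleosides purified by preparative RP-HPLC, purity generally >98%.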

[6] = Clearance in rats when administered at a dose of 1 mg/kg i.v. and […] p.o.; format: ADME, organism-based; parameters: dose 1 mg/kg; settings: rat, in vivo, iv; how it was run: as §1
Hepatitis C virus = test: Compound was tested for the inhibition of HCV NS5B-mediated RNA synthesis; format: functional, Hepacivirus hominis
How it was run: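 Enzymatic activity of HCV NS5B Δ21 measured with nucleoside 5'-triphosphates as inhibitors, by an earlier protocol. Triphosphates purified by anion exchange, desalted by RP-HPLC, >90% pure, identity confirmed by MS. IC50 averaged over at least three separate determinations.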

SMILES	CC50 [3] [µM]	EC50 (Nucleic Acid) [µM]	other results
C[C@@]1(O)[C@H](O)[C@@H](CO)O[C@H]1n1cc(F)c2c(N)ncnc21	> 100	0.07	Cmax [1]: 600 nM; half-life [2]: 306 min; Tmax [4]: 30 min; bioavailability [5]: 51%; Clearance [6]: 44 mL/min/kg
C[C@@]1(O)[C@H](O)[C@@H](CO)O[C@H]1n1cc(Cl)c2c(O)nc(N)nc21	> 100	> 100	
C[C@@]1(O)[C@H](O)[C@@H](CO)O[C@H]1n1ccc2c(N)nccc21	> 100	> 100	
C[C@@]1(O)[C@H](O)[C@@H](CO)O[C@H]1n1ccc2c(N)nc(N)nc21	> 100	100	
C[C@@]1(O)[C@H](O)[C@@H](CO)O[C@H]1n1cc(Cl)c2c(N)ncnc21	~50	0.13	
C[C@@]1(O)[C@H](O)[C@@H](CO)O[C@H]1n1cc(Br)c2c(N)ncnc21	40	0.24	
C[C@@]1(O)[C@H](O)[C@@H](CO)O[C@H]1n1ccc2c(O)nc(N)nc21	> 100	> 100	
C[C@@]1(O)[C@H](O)[C@@H](CO)O[C@H]1n1cc(C(=O)O)c2c(N)ncnc21	> 100	70	
C[C@]1(O)C(n2cc(C#N)c3c(N)ncnc32)O[C@H](CO)[C@H]1O (stereo partly drawn)	~50	3.1	
C[C@]1(O)C(n2cc(C(N)=O)c3c(N)ncnc32)O[C@H](CO)[C@H]1O (stereo partly drawn)	~33	0.08	
C[C@@]1(O)[C@H](O)[C@@H](CO)O[C@H]1n1ncc2c(N)ncnc21	> 100	> 100	
Cc1cn([C@@H]2O[C@H](CO)[C@@H](O)[C@@]2(C)O)c2ncnc(N)c12	> 100	34	
C[C@@]1(O)[C@H](O)[C@@H](CO)O[C@H]1n1ccc2c(N)nc(F)nc21	> 100	100	
C[C@@]1(O)[C@H](O)[C@@H](CO)O[C@H]1n1cnc2c(N)ncnc21	> 100	0.26	half-life [2]: 18 min; IC50 (Hepatitis C virus): 1900 nM; bioavailability [5]: 0%; Clearance [6]: > 200 mL/min/kg
C[C@@]1(O)[C@H](O)[C@@H](CO)O[C@H]1n1cnc2c(=O)[nH]c(N)nc21 [2'-B-METHYL-GUANOSINE]	> 100	3.5	IC50 (Hepatitis C virus): 130 nM; bioavailability [5]: 85%
C[C@@]1(O)[C@H](O)[C@@H](CO)O[C@H]1n1ccc2c(N)ncnc21 [BETA-2'-C-METHYL-7-DEAZA-ADENOSINE]	> 100	0.25	
